# In ChEMBL document CHEMBL5252514, “Conopeptide-Derived κ-Opioid Agonists (Conorphins): Potent, Selective, and Metabolic Stable Dynorphin A Mimetics with Antinociceptive Properties” (J Med Chem, 2016):
# Where a SMILES comes first, the peptide text is derived from it.
# How the values were obtained:
# [1] = target: Kappa-type opioid receptor (Homo sapiens, UniProt P41145); assay: Displacement of [3H]U69593 from human kappa opioid receptor expressed in CHO-K1 cells incubated for 1 hr by 1450 microbeta scintillation counter analysis; assay type: cell-based
# In short: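 Membranes from transiently KOR-transfected CHO-K1 cells (~2 µg/well) used in SPA with 3H-U69,593 (1 nM). Competitor ranged 1 pM–10 µM in 50 mM Tris-HCl pH 7.4, 5 mM MgCl2, 0.1% BSA. Incubated 1 h at room temperature with shaking. Nonspecific binding defined with 10 µM dynorphin A. Sigmoidal dose-response fit; at least three independent experiments in triplicate.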
# [2] = Metabolic stability in Wistar rat plasma assessed as half life by HPLC analysis; assay type: ADME, cell-free
# In short: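 Peptide at 1 mg/mL in sterile PBS pH 7.4 was mixed 1:1 with thawed, centrifuged Wistar rat plasma supernatant and incubated at 37°C in triplicate. Samples at 0, 1, 2, 3, 4, 6 and 24 h were quenched with acetonitrile and then 2% TFA/water, and analysed by HPLC with inline electrospray MS.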
# Kappa-type opioid receptor, sequence (P41145 whole entry): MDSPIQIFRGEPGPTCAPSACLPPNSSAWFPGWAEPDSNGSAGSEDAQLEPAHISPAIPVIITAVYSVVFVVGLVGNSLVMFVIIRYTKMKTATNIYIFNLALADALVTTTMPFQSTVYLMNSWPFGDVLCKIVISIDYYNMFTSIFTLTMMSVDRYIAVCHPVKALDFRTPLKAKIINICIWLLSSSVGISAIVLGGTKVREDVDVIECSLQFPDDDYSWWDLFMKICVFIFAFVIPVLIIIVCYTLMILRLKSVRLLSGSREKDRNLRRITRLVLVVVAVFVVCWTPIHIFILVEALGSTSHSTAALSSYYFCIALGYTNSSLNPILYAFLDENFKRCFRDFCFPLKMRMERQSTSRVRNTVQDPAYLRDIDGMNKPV
Compound,Ki [1] [µM],half-life [2] [h]
N=C(N)NCCC[C@@H](NC(=O)[C@@H](CCCNC(=N)N)NC(=O)[C@@H]1CCCN1C(=O)c1ccccc1)C(=O)N[C@@H](CCC(N)=O)C(=O)N[C@H](CN[C@H]1CSSC[C@@H](C(N)=O)NC1=O)CC1CCCCC1,0.135,16
CC[C@H](C)[C@H](NC(=O)[C@H](CCC(N)=O)NC(=O)[C@H](CCCNC(=N)N)NC(=O)[C@@H](N)CCCNC(=N)N)C(N)=O (H-RRQI-NH2),23,–
